{"source": "ChEMBL document CHEMBL1125273", "about": "“Synthesis and biological evaluation of quinocarcin derivatives: thioalkyl-substituted quinones and hydroquinones” (J Med Chem, 1991)", "key": {"[1]": {"experiment": "Antitumor activity in vivo in CD2F1 mice measured in terms of percent increase in lifespan calculated at a dose of 6.25 mg/kg intraperitoneally on days 1-5.", "type": "functional", "details": "Mus musculus, ip, route intraperitoneal", "how_it_was_run": "(§1)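 P388 lymphocytic leukemia cells (1×10^6) were implanted ip into CD2F1 mice (about 22 g), five mice per group. Drug was given ip from the day after implantation, either once (day 1) or daily on days 1–5. ILS = (T/C − 1) × 100, where T and C are the median survival times of treated and control mice.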"}, "[2]": {"experiment": "Antitumor activity in vivo in CD2F1 mice measured in terms of percent increase in lifespan calculated at a dose of 12.5 mg/kg intraperitoneally on day one.", "type": "functional", "details": "Mus musculus, ip, route intraperitoneal", "how_it_was_run": "as §1"}, "[3]": {"test_system": "HeLa", "experiment": "In vitro concentration required to inhibit the growth of HeLa S3 cells by 50%", "type": "functional, cell-based", "details": "Homo sapiens", "how_it_was_run": "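HeLa S3 cells (5 × 10⁴) seeded in Eagle's MEM with 10% FBS and 0.06 mg/mL kanamycin; graded drug concentrations, diluted in growth medium, added 24 h after seeding. Incubated 72 h at 37 °C, humidified 5% CO₂. Monolayers then washed, detached with 0.05% trypsin/0.02% EDTA and counted electronically; IC50 taken as concentration giving 50% growth inhibition.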"}, "[4]": {"test_system": "CCRF S-180", "experiment": "Ratio of ILS tested compound/quinocarcin against murine sarcoma S-180 tumor cell line implanted subcutaneously in mice and the compound administered intravenously at a dose of 4.41 mg/kg on days 1-5.", "type": "functional, Mus musculus", "details": "route intravenous"}, "[5]": {"test_system": "Homo sapiens", "experiment": "Ratio of ILS tested compound/quinocarcin against human mammary carcinoma MX-1 cell line implanted subcutaneously in mice and the compound administered intravenously at a dose of 4.41 mg/kg on days 1-5.", "type": "functional", "details": "route intravenous"}, "[6]": {"experiment": "Ratio of the ILS tested compound/quinocarcin was determined for day one in CD2F1 mice.", "type": "functional, Mus musculus", "how_it_was_run": "(§2)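 CD2F1 mice (5 per group) received 10^6 P388 cells ip. Drug was given ip on day 1 or on days 1–5. ILS was taken as (T/C − 1) × 100 from median survival times, and each compound's ILS was divided by the ILS of quinocarcin.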"}, "[7]": {"experiment": "Ratio of the ILS tested compound/quinocarcin was determined in CD2F1 mice on days 1-5.", "type": "functional, Mus musculus", "how_it_was_run": "as §2"}, "[8]": {"experiment": "Antitumor activity in vivo in CD2F1 mice measured in terms of percent increase in lifespan calculated at a dose of 37.5 mg/kg intraperitoneally on day one.", "type": "functional", "details": "Mus musculus, ip, route intraperitoneal", "how_it_was_run": "as §1"}, "[9]": {"experiment": "Antitumor activity in vivo in CD2F1 mice measured in terms of percent increase in lifespan calculated at a dose of 12.5 mg/kg intraperitoneally on days 1-5.", "type": "functional", "details": "Mus musculus, ip, route intraperitoneal", "how_it_was_run": "as §1"}, "[10]": {"experiment": "Antitumor activity in vivo in CD2F1 mice measured in terms of percent increase in lifespan calculated at a dose of 25 mg/kg intraperitoneally on day one.", "type": "functional", "details": "Mus musculus, ip, route intraperitoneal", "how_it_was_run": "as §1"}, "[11]": {"test_system": "CCRF S-180", "experiment": "Ratio of ILS tested compound/quinocarcin against murine sarcoma S-180 tumor cell line implanted subcutaneously in mice and the compound administered intravenously at a dose of 12.5 mg/kg on days 1-5.", "type": "functional, Mus musculus", "details": "route intravenous"}, "[12]": {"test_system": "Homo sapiens", "experiment": "Ratio of ILS tested compound/quinocarcin against human mammary carcinoma MX-1 cell line implanted subcutaneously in mice and the compound administered intravenously at a dose of 5.96 mg/kg on days 1-5.", "type": "functional", "details": "route intravenous"}, "[13]": {"test_system": "Homo sapiens", "experiment": "Ratio of ILS tested compound/quinocarcin against human mammary carcinoma MX-1 cell line implanted subcutaneously in mice and the compound administered intravenously at a dose of 9.35 mg/kg on days 1-5.", "type": "functional", "details": "route intravenous"}, "[14]": {"experiment": "Antitumor activity in vivo in CD2F1 mice measured in terms of percent increase in lifespan calculated at a dose of 6.25 mg/kg intraperitoneally on day one.", "type": "functional", "details": "Mus musculus, ip, route intraperitoneal", "how_it_was_run": "as §1"}, "[15]": {"experiment": "Antitumor activity in vivo in CD2F1 mice measured in terms of percent increase in lifespan calculated at a dose of 3.13 mg/kg intraperitoneally on days 1-5.", "type": "functional", "details": "Mus musculus, ip, route intraperitoneal", "how_it_was_run": "as §1"}, "[16]": {"test_system": "Co-3", "experiment": "Ratio of ILS tested compound/quinocarcin against Co-3 tumor cell line implanted subcutaneously in mice and the compound administered intravenously at a dose of 5.58 mg/kg on days 1-5.", "type": "functional, Homo sapiens", "details": "route intravenous"}, "[17]": {"test_system": "Co-3", "experiment": "Ratio of ILS tested compound/quinocarcin against Co-3 tumor cell line implanted subcutaneously in mice and the compound administered intravenously at a dose of 9.18 mg/kg on days 1-5.", "type": "functional, Homo sapiens", "details": "route intravenous"}, "[18]": {"test_system": "CCRF S-180", "experiment": "Ratio of ILS tested compound/quinocarcin against murine sarcoma S-180 tumor cell line implanted subcutaneously in mice and the compound administered intravenously at a dose of 5.85 mg/kg on days 1-5.", "type": "functional, Mus musculus", "details": "route intravenous"}, "[19]": {"test_system": "St-4", "experiment": "Ratio of ILS tested compound/quinocarcin against St-4 tumor cell line implanted subcutaneously in mice and the compound administered intravenously at a dose of 5.58 mg/kg on days 1-5.", "type": "functional, Homo sapiens", "details": "route intravenous"}, "[20]": {"test_system": "St-4", "experiment": "Ratio of ILS tested compound/quinocarcin against St-4 tumor cell line implanted subcutaneously in mice and the compound administered intravenously at a dose of 9.18 mg/kg on days 1-5.", "type": "functional, Homo sapiens", "details": "route intravenous"}, "[21]": {"test_system": "Homo sapiens", "experiment": "Ratio of ILS tested compound/quinocarcin against human mammary carcinoma MX-1 cell line implanted subcutaneously in mice and the compound administered intravenously at a dose of 3.55 mg/kg on days 1-5.", "type": "functional", "details": "route intravenous"}, "[22]": {"test_system": "Homo sapiens", "experiment": "Ratio of ILS tested compound/quinocarcin against human mammary carcinoma MX-1 cell line implanted subcutaneously in mice and the compound administered intravenously at a dose of 5.58 mg/kg on days 1-5.c means number of cured mice.", "type": "functional", "details": "route intravenous"}, "[23]": {"experiment": "Antitumor activity in vivo in CD2F1 mice measured in terms of percent increase in lifespan calculated at a dose of 200 mg/kg intraperitoneally on day one.", "type": "functional", "details": "Mus musculus, ip, route intraperitoneal", "how_it_was_run": "as §1"}}}
{"molecule": "CSC1=C(SC)C(=O)C2=C(C[C@H]3[C@H]4[C@H](C(=O)O)C[C@@H](C(C#N)N3[C@H]2CO)N4C)C1=O", "note": "(some centres not stated)", "values": [{"measurement": "ILS at 6.25 mg/kg", "setting": "[1]", "result": 71, "unit": "%"}, {"measurement": "ILS at 12.5 mg/kg", "setting": "[2]", "result": 53, "unit": "%"}, {"measurement": "IC50", "setting": "[3]", "result": 0.13, "unit": "µg/mL"}, {"measurement": "T/C", "setting": "[4]", "result": 1.06}, {"measurement": "T/C", "setting": "[5]", "result": 0.67}, {"measurement": "R", "setting": "[6]", "result": 1.23}, {"measurement": "R", "setting": "[7]", "result": 0.59}]}
{"molecule": "COc1c2c(c(OC)c(SC(C)C)c1SC(C)C)[C@@H]1COC3[C@@H]4C[C@@H](C(=O)O)[C@H]([C@H](C2)N31)N4C", "note": "(some centres not stated)", "values": [{"measurement": "ILS at 37.5 mg/kg", "setting": "[8]", "result": 9, "unit": "%"}, {"measurement": "IC50", "setting": "[3]", "result": 0.05, "unit": "µg/mL"}]}
{"molecule": "CC(C)SC1=C(SC(C)C)C(=O)C2=C(C[C@H]3[C@H]4[C@H](C(=O)O)C[C@@H](C(C#N)N3[C@H]2CO)N4C)C1=O", "note": "(some centres not stated)", "values": [{"measurement": "ILS at 12.5 mg/kg", "setting": "[9]", "result": 119, "unit": "%"}, {"measurement": "ILS at 25 mg/kg", "setting": "[10]", "result": 65, "unit": "%"}, {"measurement": "IC50", "setting": "[3]", "result": 0.012, "unit": "µg/mL"}, {"measurement": "T/C", "setting": "[11]", "result": 0.37}, {"measurement": "T/C", "setting": "[12]", "result": 0.83}, {"measurement": "T/C", "setting": "[13]", "result": 0.22}, {"measurement": "R", "setting": "[6]", "result": 1.48}, {"measurement": "R", "setting": "[7]", "result": 1.35}]}
{"molecule": "CSC1=C(SC)C(=O)C2=C(C[C@H]3[C@H]4[C@H](C(=O)O)C[C@@H](C5OC[C@@H]2N53)N4C)C1=O", "note": "(some centres not stated)", "values": [{"measurement": "ILS at 6.25 mg/kg", "setting": "[14]", "result": 48, "unit": "%"}, {"measurement": "ILS at 3.13 mg/kg", "setting": "[15]", "result": 91, "unit": "%"}, {"measurement": "T/C", "setting": "[16]", "result": 0.43}, {"measurement": "T/C", "setting": "[17]", "result": 0.21}, {"measurement": "IC50", "setting": "[3]", "result": 0.019, "unit": "µg/mL"}, {"measurement": "T/C", "setting": "[18]", "result": 0.86}, {"measurement": "T/C", "setting": "[19]", "result": 0.56}, {"measurement": "T/C", "setting": "[20]", "result": 0.2}, {"measurement": "T/C", "setting": "[21]", "result": 0.21}, {"measurement": "T/C", "setting": "[22]", "result": 0.006}, {"measurement": "R", "setting": "[6]", "result": 1.85}, {"measurement": "R", "setting": "[7]", "result": 0.88}]}
{"molecule": "CCOC(=O)CSc1c(O)c2c(c(O)c1SCC(=O)OCC)[C@H](CO)N1C(C#N)[C@@H]3C[C@@H](C(=O)O)[C@H]([C@@H]1C2)N3C", "note": "(some centres not stated)", "values": [{"measurement": "ILS at 200 mg/kg", "setting": "[23]", "result": 37, "unit": "%"}, {"measurement": "IC50", "setting": "[3]", "result": "> 10", "unit": "µg/mL"}, {"measurement": "R", "setting": "[6]", "result": 0.9}]}
